Where a SMILES comes first, the peptide text is derived from it. Bridges are numbered along the chain shown (N, C = ends). [ ]: non-standard residue; d: D form. The star is where a group is joined. X1 = CC[C@H](C)CCCCC(=O)*; Dab = NCC[C@H](N)C(=O)O
How the values were obtained:
Salmonella paratyphi [1] = assay: Antibacterial activity against Salmonella paratyphi A CICC 20501 assessed as bacterial growth inhibition incubated for 18 to 24 hrs by microtiter broth dilution method; type: functional, Salmonella enterica subsp. enterica serovar Paratyphi A; settings: Salmonella enterica, time 18-24 hrs
Method in brief: (§1)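 Log-phase bacteria grown at 37 °C in MHB, diluted to 10^5 CFU/mL, mixed 1:1 with serial peptide dilutions (peptide diluted in 0.01% acetic acid, 0.2% BSA); 37 °C for 18-24 h. MIC read by OD492 as lowest concentration giving no growth; mean of 3-5 independent experiments.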

Escherichia coli [2] = assay: Antibacterial activity against Escherichia coli O157:H7 CICC 21530 assessed as bacterial growth inhibition incubated for 18 to 24 hrs by microtiter broth dilution method; type: functional; settings: time 18-24 hrs; method in brief: as §1
[3] = tested on: Salmonella enterica subsp. enterica serovar Paratyphi B; assay: Antibacterial activity against Salmonella paratyphi B CICC 21495 assessed as bacterial growth inhibition incubated for 18 to 24 hrs by microtiter broth dilution method; type: functional; settings: time 18-24 hrs; method in brief: as §1
Vibrio parahaemolyticus = assay: Antibacterial activity against Vibrio parahaemolyticus CICC 21617 assessed as bacterial growth inhibition incubated for 18 to 24 hrs by broth dilution method; type: functional; settings: time 18-24 hrs
Method in brief: (§2)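 Log-phase cells (grown overnight at 37 °C, subcultured in MHB) diluted to 10^5 CFU/mL in MHB and mixed 1:1 with serial peptide dilutions prepared in 0.01% acetic acid/0.2% BSA. Incubated 37 °C for 18-24 h. MIC is the lowest concentration giving no growth by OD492. Reported as the average of 3-5 independent experiments.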

Staphylococcus aureus [4] = assay: Antibacterial activity against Staphylococcus aureus GIM 1.160 assessed as bacterial growth inhibition incubated for 18 to 24 hrs by microtiter broth dilution method; type: functional; settings: time 18-24 hrs; method in brief: as §2
Salmonella enterica = assay: Antibacterial activity against Salmonella choleraesuis ATCC 13312 assessed as bacterial growth inhibition incubated for 18 to 24 hrs by broth dilution method; type: functional; settings: time 18-24 hrs; method in brief: as §1
Salmonella typhimurium = assay: Antibacterial activity against Salmonella typhimurium CMCC 51005 assessed as bacterial growth inhibition incubated for 18 to 24 hrs by microtiter broth dilution method; type: functional, Salmonella enterica subsp. enterica serovar Typhimurium; settings: Salmonella enterica, time 18-24 hrs; method in brief: as §2
Candida albicans = assay: Antifungal activity against Candida albicans ATCC 10231 assessed as fungal growth inhibition incubated for 18 to 24 hrs by microtiter broth dilution method; type: functional; settings: time 18-24 hrs; method in brief: as §2
Micrococcus luteus = assay: Antibacterial activity against Micrococcus luteus CMCC 28001 assessed as bacterial growth inhibition incubated for 18 to 24 hrs by microtiter broth dilution method; type: functional; settings: time 18-24 hrs; method in brief: as §2
Erythrocyte = assay: Hemolytic activity against human red blood cells assessed as concentration required to cause 10% hemoglobin release measured after 1 hr by microplate reader analysis; type: ADME, cell-based
Method in brief: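 Fresh heparinized human RBCs washed three times in 10 mM PBS pH 7.4 and resuspended to about 1% (v/v) (5.4 × 10^8 cells/mL). Mixed 1:1 with peptide in PBS for 1 h at 37 °C, then centrifuged. Supernatant hemoglobin read at A540. PBS set as 0% and 0.1% Triton X-100 as 100% hemolysis. MHC is the concentration causing 10% hemolysis.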

Escherichia coli [5] = assay: Antibacterial activity against Escherichia coli ATCC 25922 assessed as bacterial growth inhibition incubated for 18 to 24 hrs by microtiter broth dilution method; type: functional; settings: time 18-24 hrs; method in brief: as §2
Escherichia coli [6] = assay: Antibacterial activity against Escherichia coli ATCC 35150 assessed as bacterial growth inhibition incubated for 18 to 24 hrs by microtiter broth dilution method; type: functional; settings: time 18-24 hrs; method in brief: as §2
Salmonella paratyphi [7] = assay: Antibacterial activity against Salmonella paratyphi C CICC 21512 assessed as bacterial growth inhibition incubated for 18 to 24 hrs by microtiter broth dilution method; type: functional; settings: Salmonella enterica, time 18-24 hrs; method in brief: as §1
Staphylococcus aureus [8] = assay: Antibacterial activity against methicillin resistant Staphylococcus aureus ATCC 43300 assessed as bacterial growth inhibition incubated for 18 to 24 hrs by microtiter broth dilution method; type: functional; settings: time 18-24 hrs; method in brief: as §1
Staphylococcus aureus [9] = assay: Antibacterial activity against Staphylococcus aureus ATCC 29213 assessed as bacterial growth inhibition incubated for 18 to 24 hrs by microtiter broth dilution method; type: functional; settings: time 18-24 hrs; method in brief: as §2
Shigella flexneri = assay: Antibacterial activity against Shigella flexneri CMCC 51571 assessed as bacterial growth inhibition incubated for 18 to 24 hrs by microtiter broth dilution method; type: functional; settings: time 18-24 hrs; method in brief: as §2
Listeria monocytogenes [10] = assay: Antibacterial activity against Listeria monocytogenes CICC 21633 assessed as bacterial growth inhibition incubated for 18 to 24 hrs by microtiter broth dilution method; type: functional; settings: time 18-24 hrs; method in brief: as §2
Bacillus pumilus = assay: Antibacterial activity against Bacillus pumilus CMCC 63202 assessed as bacterial growth inhibition incubated for 18 to 24 hrs by microtiter broth dilution method; type: functional; settings: time 18-24 hrs; method in brief: as §2
Bacillus cereus = assay: Antibacterial activity against Bacillus cereus CMCC 63301 assessed as bacterial growth inhibition incubated for 18 to 24 hrs by microtiter broth dilution method; type: functional; settings: time 18-24 hrs; method in brief: as §2
Listeria monocytogenes [11] = assay: Antibacterial activity against Listeria monocytogenes CICC 21662 assessed as bacterial growth inhibition incubated for 18 to 24 hrs by microtiter broth dilution method; type: functional; settings: time 18-24 hrs; method in brief: as §2
Salmonella enteritidis = assay: Antibacterial activity against Salmonella enteritidis CICC 21527 assessed as bacterial growth inhibition incubated for 18 to 24 hrs by microtiter broth dilution method; type: functional, Salmonella enterica subsp. enterica serovar Enteritidis; settings: Salmonella enterica, time 18-24 hrs; method in brief: as §2
Pseudomonas fluorescens = assay: Antibacterial activity against Pseudomonas fluorescens CICC 21620 assessed as bacterial growth inhibition incubated for 18 to 24 hrs by microtiter broth dilution method; type: functional; settings: time 18-24 hrs; method in brief: as §2
[12] = Therapeutic index, ratio of MHC10 for human RBC to geometric mean of peptide MIC for Escherichia coli O157:H7 CICC 21530; type: toxicity; settings: human red blood cells (RBC), pooled result: one value given for 11 cell lines, strains, targets or settings, read-out: TI
Method in brief: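 Therapeutic index = MHC (peptide concentration giving 10% hemolysis of human RBCs, 1 h, 37 °C, A540) divided by geometric mean of MICs from broth microdilution (10^5 CFU/mL in MHB, 37 °C, 18-24 h, OD492).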

C[C@@H]1[C@H](O)[C@@H](C)/C=C/C=C/C=C/C=C/C=C/C=C/C=C/[C@H](O[C@@H]2O[C@H](C)[C@@H](O)[C@H](N)[C@@H]2O)C[C@@H]2O[C@](O)(C[C@@H](O)C[C@@H](O)[C@H](O)CC[C@@H](O)C[C@@H](O)CC(=O)O[C@H]1C)C[C@H](O)[C@H]2C(=O)O [AMPHOTERICIN B]
> 139 µM: MIC (Salmonella paratyphi [1]) | MIC (Escherichia coli [2]) | MIC [3] | MIC (Vibrio parahaemolyticus) | MIC (Staphylococcus aureus [4]) | MIC (Salmonella enterica) | MIC (Salmonella typhimurium) | MIC (Micrococcus luteus) | MIC (Escherichia coli [5]) | MIC (Escherichia coli [6]) | MIC (Salmonella paratyphi [7]) | MIC (Staphylococcus aureus [8]) | MIC (Staphylococcus aureus [9]) | MIC (Shigella flexneri) | MIC (Listeria monocytogenes [10]) | MIC (Bacillus pumilus) | MIC (Bacillus cereus) | MIC (Listeria monocytogenes [11]) | MIC (Salmonella enteritidis) | MIC (Pseudomonas fluorescens)
0.54 µM: MHC10 (Erythrocyte)
4.33 µM: MIC (Candida albicans)

CC[C@H](C)CCCCC(=O)N[C@@H](CCN)C(=O)N[C@H](C(=O)N[C@@H](CCN)C(=O)N[C@H]1CCNC(=O)[C@H]([C@@H](C)O)NC(=O)[C@H](CCN)NC(=O)[C@H](CCN)NC(=O)[C@H](CC(C)C)NC(=O)[C@@H](Cc2ccccc2)NC(=O)[C@H](CCN)NC1=O)[C@@H](C)O (X1-[Dab]T[Dab][Dab][Dab][dF]L[Dab][Dab]T; lactam 4-C)
0.38 µM: MIC (Escherichia coli [5])
1.54 µM: MIC [3] | MIC (Salmonella enterica) | MIC (Escherichia coli [6]) | MIC (Salmonella enteritidis)
0.77 µM: MIC (Salmonella paratyphi [1]) | MIC (Vibrio parahaemolyticus) | MIC (Salmonella typhimurium) | MIC (Shigella flexneri)
49.2 µM: MIC (Staphylococcus aureus [4]) | MIC (Candida albicans) | MIC (Staphylococcus aureus [9]) | MIC (Bacillus pumilus) | MIC (Bacillus cereus) | MIC (Pseudomonas fluorescens)
> 98.3 µM: MIC (Micrococcus luteus) | MIC (Staphylococcus aureus [8])
> 98.34 µM: MHC10 (Erythrocyte)
24.6 µM: MIC (Listeria monocytogenes [11])
3.07 µM: MIC (Escherichia coli [2]) | MIC (Salmonella paratyphi [7])
165: selectivity ratio [12]
12.3 µM: MIC (Listeria monocytogenes [10])

Reference: ChEMBL document CHEMBL4765236, “Insights into the Antimicrobial Activity and Cytotoxicity of Engineered α-Helical Peptide Amphiphiles” (J Med Chem, 2016)
